The record followed here is ChEMBL document CHEMBL1154352, “Toll-like receptor 7 selective synthetic oligoribonucleotide agonists: synthesis and structure-activity relationship studies” (J Med Chem, 2009).

In data set [1] the target is T1, Toll-like receptor 8 (Homo sapiens) (UniProt Q9NR97).
T1 sequence (whole entry): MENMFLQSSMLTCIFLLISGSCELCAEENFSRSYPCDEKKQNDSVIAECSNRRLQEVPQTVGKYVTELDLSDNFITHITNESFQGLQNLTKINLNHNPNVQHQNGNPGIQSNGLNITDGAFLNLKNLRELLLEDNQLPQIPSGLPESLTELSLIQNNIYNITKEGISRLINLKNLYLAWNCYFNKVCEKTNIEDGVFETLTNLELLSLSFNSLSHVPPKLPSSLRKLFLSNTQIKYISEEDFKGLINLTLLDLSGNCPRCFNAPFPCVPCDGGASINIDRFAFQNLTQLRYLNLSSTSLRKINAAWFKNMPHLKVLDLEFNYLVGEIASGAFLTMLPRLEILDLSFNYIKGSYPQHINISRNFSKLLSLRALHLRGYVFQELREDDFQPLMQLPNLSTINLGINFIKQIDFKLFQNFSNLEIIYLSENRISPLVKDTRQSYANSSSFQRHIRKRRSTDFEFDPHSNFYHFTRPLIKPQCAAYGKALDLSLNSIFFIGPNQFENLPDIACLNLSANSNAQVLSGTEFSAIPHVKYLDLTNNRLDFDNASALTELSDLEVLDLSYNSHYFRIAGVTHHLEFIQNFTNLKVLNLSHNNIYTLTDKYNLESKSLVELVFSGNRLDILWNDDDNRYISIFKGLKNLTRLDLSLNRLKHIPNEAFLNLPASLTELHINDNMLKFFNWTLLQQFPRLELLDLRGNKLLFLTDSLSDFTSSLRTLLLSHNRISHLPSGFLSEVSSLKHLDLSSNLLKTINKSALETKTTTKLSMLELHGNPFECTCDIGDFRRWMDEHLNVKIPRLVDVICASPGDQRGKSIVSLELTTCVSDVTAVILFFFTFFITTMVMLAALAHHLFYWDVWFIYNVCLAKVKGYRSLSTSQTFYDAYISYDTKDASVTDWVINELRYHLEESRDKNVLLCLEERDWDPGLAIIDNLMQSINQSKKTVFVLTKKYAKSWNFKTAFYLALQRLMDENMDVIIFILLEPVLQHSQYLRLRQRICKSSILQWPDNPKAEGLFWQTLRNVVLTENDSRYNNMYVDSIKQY
Nature of the data set: Activation of human TLR8 expressed in HEK293XL assessed as fold induction of NF-kappaB activity at 50 ug/ml after 18 hrs by reporter gene assay relative to control. In a few lines: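 HEK293 cells stably expressing human TLR7 or TLR8, transiently transfected with SEAP reporter plasmid; medium replaced, SIMRA compounds added, 18 h incubation. Supernatant SEAP measured by QuantiBlue; expressed as fold increase in NF-κB activity over PBS control. Tabulated data at 50 μg/mL, representative of three independent experiments.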
(In general: In a reporter assay the amount or activity of a reporter protein is the signal.)

Data set [2] has as its system Splenocyte. Nature of the data set: Immunomodulatory activity in C57BL/6 mouse splenocytes bearing TLR7 receptor assessed as IL12 release at 100 ug/ml after 24 hrs by ELISA. The class given is functional, cell-based. In a few lines:
(§1)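 C57BL/6 splenocytes in RPMI 1640 with 10% FBS, penicillin/streptomycin, 2 mM L-glutamine, plated at 5 × 10^6 cells/mL; compounds in PBS added, 37 °C for 24 h. Supernatant IL-12 and IL-6 by ELISA; representative of three independent experiments.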
For orientation: ELISA stands for enzyme-linked immunosorbent assay.

The subject of data set [3] is PBMC. Briefly: Immunomodulatory activity in human PBMC assessed as induction of IL12 at 100 ug/ml after 24 hrs. The data set is classed as functional, cell-based. In a few lines:
(§2)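 Human PBMCs plated at 5 × 10^6 cells/mL; compounds dissolved in PBS added at various concentrations, 37 °C for 24 h. Supernatant cytokines/chemokines quantified with human Luminex multiplex kit.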

For data set [4], the system named is PBMC. Briefly: Immunomodulatory activity in human PBMC assessed as induction of IFN-alpha at 100 ug/ml after 24 hrs.
For data set [5], the system named is PBMC. Nature of the data set: Immunomodulatory activity in human PBMC assessed as induction of TNFalpha at 100 ug/ml after 24 hrs. The data set is classed as functional, cell-based. In a few lines: as §2
A short description of data set [6]: Metabolic stability in human serum assessed as full length product remaining after 10 mins by HPLC. The class given is ADME, cell-free. The settings on record: read-out: Stability. In a few lines:
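About 0.5 A260 units compound in 1% human serum in PBS, 37 °C; aliquot taken at 10 min, analysed by anion-exchange HPLC for percent intact full-length product.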

Data set [7] relates to Splenocyte. Nature of the data set: Immunomodulatory activity in C57BL/6 mouse splenocytes bearing TLR7 receptor assessed as IL6 release at 100 ug/ml after 24 hrs by ELISA. The data set is classed as functional, cell-based. In a few lines: as §1
Data set [8] concerns the target Toll-like receptor 3 (Homo sapiens) (UniProt O15455). Nature of the data set: Activation of human TLR3 expressed in HEK293 assessed as induction of NF-kappaB activity reporter gene assay. The data set is classed as cell-based.
Data set [9] deals with T2, Toll-like receptor 9 (Mus musculus) (UniProt Q9EQU3).
T2 sequence (whole entry): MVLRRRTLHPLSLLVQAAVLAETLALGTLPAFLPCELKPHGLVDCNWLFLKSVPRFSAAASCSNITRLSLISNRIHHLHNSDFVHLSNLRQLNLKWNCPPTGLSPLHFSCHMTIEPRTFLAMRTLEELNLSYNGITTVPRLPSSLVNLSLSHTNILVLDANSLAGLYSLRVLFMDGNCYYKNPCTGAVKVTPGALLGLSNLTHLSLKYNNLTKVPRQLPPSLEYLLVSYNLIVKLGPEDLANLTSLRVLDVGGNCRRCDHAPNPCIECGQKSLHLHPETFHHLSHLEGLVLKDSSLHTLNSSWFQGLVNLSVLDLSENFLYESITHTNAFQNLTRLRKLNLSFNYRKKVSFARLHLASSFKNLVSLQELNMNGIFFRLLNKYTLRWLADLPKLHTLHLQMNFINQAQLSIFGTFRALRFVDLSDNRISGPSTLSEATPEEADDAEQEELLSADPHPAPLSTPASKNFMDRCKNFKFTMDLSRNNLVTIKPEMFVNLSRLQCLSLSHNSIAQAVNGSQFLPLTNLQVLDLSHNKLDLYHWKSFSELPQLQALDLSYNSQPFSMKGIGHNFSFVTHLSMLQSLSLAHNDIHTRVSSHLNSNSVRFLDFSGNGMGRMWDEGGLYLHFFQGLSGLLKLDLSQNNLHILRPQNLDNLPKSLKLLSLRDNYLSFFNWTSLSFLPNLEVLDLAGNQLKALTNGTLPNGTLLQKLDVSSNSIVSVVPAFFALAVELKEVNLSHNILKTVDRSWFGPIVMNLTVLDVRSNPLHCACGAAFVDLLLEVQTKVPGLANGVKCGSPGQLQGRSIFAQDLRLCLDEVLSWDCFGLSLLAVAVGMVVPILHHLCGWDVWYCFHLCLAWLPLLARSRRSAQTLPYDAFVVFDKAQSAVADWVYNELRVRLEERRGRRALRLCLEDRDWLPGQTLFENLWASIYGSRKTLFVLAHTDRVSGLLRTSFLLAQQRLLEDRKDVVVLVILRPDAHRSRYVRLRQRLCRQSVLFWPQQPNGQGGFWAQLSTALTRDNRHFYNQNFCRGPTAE
Nature of the data set: Activation of mouse TLR9 expressed in HEK293 assessed as induction of NF-kappaB activity reporter gene assay. The class given is cell-based.

The structures appear in SMILES notation. Active and inactive are the calls of the source. No cut-off for these calls is given here.

Toll-like receptor 3 (Homo sapiens), sequence (O15455 whole entry): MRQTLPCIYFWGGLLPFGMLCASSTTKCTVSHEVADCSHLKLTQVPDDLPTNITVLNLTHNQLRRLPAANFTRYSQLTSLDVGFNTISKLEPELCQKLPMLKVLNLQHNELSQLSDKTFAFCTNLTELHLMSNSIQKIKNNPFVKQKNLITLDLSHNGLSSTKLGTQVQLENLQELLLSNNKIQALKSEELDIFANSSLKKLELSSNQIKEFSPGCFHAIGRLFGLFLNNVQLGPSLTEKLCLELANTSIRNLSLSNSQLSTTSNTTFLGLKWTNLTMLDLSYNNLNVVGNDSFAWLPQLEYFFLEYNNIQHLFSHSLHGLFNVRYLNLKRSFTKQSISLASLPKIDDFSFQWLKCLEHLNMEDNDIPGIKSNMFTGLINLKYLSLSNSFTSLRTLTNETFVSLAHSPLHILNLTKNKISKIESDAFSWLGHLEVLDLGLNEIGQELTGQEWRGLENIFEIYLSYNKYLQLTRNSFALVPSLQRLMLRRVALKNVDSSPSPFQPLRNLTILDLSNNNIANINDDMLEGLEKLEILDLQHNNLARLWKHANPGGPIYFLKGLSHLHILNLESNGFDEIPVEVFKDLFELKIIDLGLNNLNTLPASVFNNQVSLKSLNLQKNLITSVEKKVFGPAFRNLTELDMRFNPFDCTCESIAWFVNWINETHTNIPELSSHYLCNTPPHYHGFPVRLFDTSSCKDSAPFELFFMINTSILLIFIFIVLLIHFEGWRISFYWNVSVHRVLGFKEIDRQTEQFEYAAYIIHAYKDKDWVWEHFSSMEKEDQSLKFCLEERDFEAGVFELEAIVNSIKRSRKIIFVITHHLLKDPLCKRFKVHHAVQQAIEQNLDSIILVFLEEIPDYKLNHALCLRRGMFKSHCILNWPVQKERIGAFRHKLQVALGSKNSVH

As for `Nc1ccn([C@@H]2O[C@H](COP(=O)(S)O[C@H]3[C@@H](O)[C@H](n4cnc5c(N)ncnc54)O[C@@H]3COP(=O)(S)O[C@H]3[C@@H](O)[C@H](n4ccc5c(=O)[nH]c(N)nc54)O[C@@H]3COP(=O)(S)O[C@H]3[C@@H](O)[C@H](n4ccc(=O)[nH]c4=O)O[C@@H]3COP(=O)(S)O[C@H]3[C@@H](O)[C@H](n4ccc(=O)[nH]c4=O)O[C@@H]3COP(=O)(S)O[C@H]3[C@@H](O)[C@H](n4cnc5c(N)ncnc54)O[C@@H]3COP(=O)(S)O[C@H]3[C@@H](O)[C@H](n4cnc5c(N)ncnc54)O[C@@H]3CO)[C@@H](OP(=O)(S)OC[C@H]3O[C@@H](n4ccc5c(=O)[nH]c(N)nc54)[C@H](O)[C@@H]3OP(=O)(S)OC[C@H]3O[C@@H](n4ccc(N)nc4=O)[C@H](O)[C@@H]3OP(=O)(S)OC[C@H]3O[C@@H](n4ccc(=O)[nH]c4=O)[C@H](O)[C@@H]3OP(=O)(S)OC[C@H]3O[C@@H](n4ccc(=O)[nH]c4=O)[C@H](O)[C@@H]3OP(=O)(S)OCC(O)COP(=O)(S)O[C@H]3[C@@H](O)[C@H](n4ccc(=O)[nH]c4=O)O[C@@H]3COP(=O)(S)O[C@H]3[C@@H](O)[C@H](n4ccc(=O)[nH]c4=O)O[C@@H]3COP(=O)(S)O[C@H]3[C@@H](O)[C@H](n4ccc(N)nc4=O)O[C@@H]3COP(=O)(S)O[C@H]3[C@@H](O)[C@H](n4ccc5c(=O)[nH]c(N)nc54)O[C@@H]3COP(=O)(S)O[C@H]3[C@@H](O)[C@H](n4ccc(N)nc4=O)O[C@@H]3COP(=O)(S)O[C@H]3[C@@H](O)[C@H](n4cnc5c(N)ncnc54)O[C@@H]3COP(=O)(S)O[C@H]3[C@@H](O)[C@H](n4ccc5c(=O)[nH]c(N)nc54)O[C@@H]3COP(=O)(S)O[C@H]3[C@@H](O)[C@H](n4ccc(=O)[nH]c4=O)O[C@@H]3COP(=O)(S)O[C@H]3[C@@H](O)[C@H](n4ccc(=O)[nH]c4=O)O[C@@H]3COP(=O)(S)O[C@H]3[C@@H](O)[C@H](n4cnc5c(N)ncnc54)O[C@@H]3COP(=O)(S)O[C@H]3[C@@H](O)[C@H](n4cnc5c(N)ncnc54)O[C@@H]3CO)[C@H]2O)c(=O)n1` (stereo partly drawn), in data set [1], the fold change (FC) was found to be 0.3. Besides, the outcome with Splenocyte [2] and in the data set with Splenocyte [7] was Active. In addition, the Activity in the data set on PBMC [3] stood at 340 pg/mL; in the data set with PBMC [5], 8.8 pg/mL. The IFN-alpha in the data set on PBMC [4] was found to be 193 pg/mL. Also, in [6], the remaining at 10 min was found to be 80%. The result in data set [8] and in data set [9] was inactive.

With `Nc1ccn([C@@H]2O[C@H](CO)[C@@H](OP(=O)(S)OC[C@H]3O[C@@H](n4ccc(=O)[nH]c4=O)[C@H](O)[C@@H]3OP(=O)(S)OC[C@H]3O[C@@H](n4ccc5c(=O)[nH]c(N)nc54)[C@H](O)[C@@H]3OP(=O)(S)OC[C@H]3O[C@@H](n4cnc5c(N)ncnc54)[C@H](O)[C@@H]3OP(=O)(S)OC[C@H]3O[C@@H](n4ccc5c(=O)[nH]c(N)nc54)[C@H](O)[C@@H]3OP(=O)(S)OC[C@H]3O[C@@H](n4cnc5c(N)ncnc54)[C@H](O)[C@@H]3OP(=O)(S)OC[C@H]3O[C@@H](n4cnc5c(N)ncnc54)[C@H](O)[C@@H]3OP(=O)(S)OC[C@H]3O[C@@H](n4ccc5c(=O)[nH]c(N)nc54)[C@H](O)[C@@H]3OP(=O)(S)OC[C@H]3O[C@@H](n4ccc(N)nc4=O)[C@H](O)[C@@H]3OP(=O)(S)OC[C@H]3O[C@@H](n4ccc(=O)[nH]c4=O)[C@H](O)[C@@H]3OP(=O)(S)OC[C@H]3O[C@@H](n4ccc(=O)[nH]c4=O)[C@H](O)[C@@H]3OP(=O)(S)OCC(O)COP(=O)(S)O[C@H]3[C@@H](O)[C@H](n4ccc(=O)[nH]c4=O)O[C@@H]3COP(=O)(S)O[C@H]3[C@@H](O)[C@H](n4ccc(=O)[nH]c4=O)O[C@@H]3COP(=O)(S)O[C@H]3[C@@H](O)[C@H](n4ccc(N)nc4=O)O[C@@H]3COP(=O)(S)O[C@H]3[C@@H](O)[C@H](n4ccc5c(=O)[nH]c(N)nc54)O[C@@H]3COP(=O)(S)O[C@H]3[C@@H](O)[C@H](n4cnc5c(N)ncnc54)O[C@@H]3COP(=O)(S)O[C@H]3[C@@H](O)[C@H](n4cnc5c(N)ncnc54)O[C@@H]3COP(=O)(S)O[C@H]3[C@@H](O)[C@H](n4ccc5c(=O)[nH]c(N)nc54)O[C@@H]3COP(=O)(S)O[C@H]3[C@@H](O)[C@H](n4cnc5c(N)ncnc54)O[C@@H]3COP(=O)(S)O[C@H]3[C@@H](O)[C@H](n4ccc5c(=O)[nH]c(N)nc54)O[C@@H]3COP(=O)(S)O[C@H]3[C@@H](O)[C@H](n4ccc(=O)[nH]c4=O)O[C@@H]3COP(=O)(S)O[C@H]3[C@@H](O)[C@H](n4ccc(N)nc4=O)O[C@@H]3CO)[C@H]2O)c(=O)n1` (stereo partly drawn), the fold change (FC) in data set [1] is 0.4. Also, the result with Splenocyte [2] and in the data set with Splenocyte [7] was Active. The Activity with PBMC [3] came out at 1750 pg/mL; with PBMC [5] it was 818 pg/mL. Further, in the data set on PBMC [4], the IFN-alpha came to 123 pg/mL. Further, the remaining at 10 min in [6] was 72%. Further, the result in data set [8] and in data set [9] was inactive.
